# Assay results from different studies.
# Protocols differ between the studies behind these lines. pEC50: −log10 of the molar value.
Structure (SMILES),organism,assay,test system,conditions,measurement,value
O=c1[nH]c(CCl)nc2scc(-c3ccccc3F)c12,Trypanosoma brucei,"parasite growth, ATP luminescence",,24 h,pEC50,6.00
CC(=O)N1CCN(c2ccc(OCC3COC(Cn4ccnc4)(c4ccc(Cl)cc4Cl)O3)cc2)CC1 (stereo not drawn),Candida albicans,"microbial growth, broth dilution",56452,48 h,MIC,2 µM
CC[C@H]1OC(=O)[C@H](C)[C@@H](O[C@H]2C[C@@](C)(OC)[C@@H](O)[C@H](C)O2)[C@H](C)[C@@H](O[C@@H]2O[C@H](C)C[C@H](N(C)C)[C@H]2O)[C@](C)(O)C[C@@H](C)/C(=N\OCOCCOC)[C@H](C)[C@@H](O)[C@]1(C)O,Enterococcus faecium,microbial growth,,clinical isolate,MIC90,> 128 µg/mL
C/C(=N\c1nc(N)nc(/N=C(\C)c2c(O)c3ccccc3oc2=O)n1)c1c(O)c2ccccc2oc1=O,Penicillium verrucosum,"microbial growth, broth dilution",,48 h,MIC,7.81 µg/mL
Cc1c2c(nn1C)CSCc1cc(n(C)n1)CSc1cc(c3ccccc3c1)OCCCc1c(C(=O)O)n(C)c3c-2c(Cl)ccc13,Enterococcus faecium,"microbial growth, broth dilution",,clinical isolate,MIC50,12.5 µM
CCOC(=O)c1cnc2c([N+](=O)[O-])cc(C(F)(F)F)cc2c1NCCCn1ccnc1,Trypanosoma brucei,"parasite growth, resazurin",,72 h,pEC50,5.10
c1coc(Nc2ncnc3ccc(-c4cncc(N5CCOCC5)n4)cc23)n1,Trypanosoma brucei,"parasite growth, SYBR Green",,48 h,GI50,25000 nM
C=C[C@]1(C)C[C@@H](OC(=O)CS[C@@H]2C[C@H]3CC[C@@H](C2)N3C)[C@]2(C)[C@H](C)CC[C@]3(CCC(=O)[C@H]32)[C@@H](C)[C@@H]1O,Enterococcus faecium,microbial growth,,clinical isolate,MIC90,128 µg/mL
FC(F)(F)c1cc(Nc2ncnc3ccc(-c4cccc(N5CCOCC5)c4)cc23)ccc1Cl,Trypanosoma brucei,"parasite growth, SYBR Green",,48 h,GI50,50 nM
C/C(=N\N=C(/C)c1c(O)c2ccccc2oc1=O)c1c(O)c2ccccc2oc1=O,Penicillium verrucosum,"microbial growth, broth dilution",,48 h,MIC,62.5 µg/mL
C[C@@H]1[C@H](O)[C@@H](C)/C=C/C=C/C=C/C=C/C=C/C=C/C=C/[C@H](O[C@@H]2O[C@H](C)[C@@H](O)[C@H](N)[C@@H]2O)C[C@@H]2O[C@](O)(C[C@@H](O)C[C@@H](O)[C@H](O)CC[C@@H](O)C[C@@H](O)CC(=O)O[C@H]1C)C[C@H](O)[C@H]2C(=O)O,Candida albicans,"microbial growth, broth dilution",CGMCC2,48 h,MIC,< 0.25 µM
CN1CCN(c2cccc(-c3ccc4ncnc(Nc5ncco5)c4c3)c2)CC1,Trypanosoma brucei,"parasite growth, SYBR Green",,48 h,GI50,1700 nM
CC1(C)S[C@@H]2[C@H](NC(=O)[C@H](N)c3ccccc3)C(=O)N2[C@H]1C(=O)O,Enterococcus faecium,"microbial growth, broth dilution",ATCC19434,12 h,MIC,0.5 µg/mL
C/C(=N\CCNCCNCC/N=C(\C)c1c(O)c2ccccc2oc1=O)c1c(O)c2ccccc2oc1=O,Penicillium verrucosum,"microbial growth, broth dilution",,48 h,MIC,31.2 µg/mL
CN1CCC(Nc2ncnc3ccc(-c4cccc(N5CCOCC5)c4)cc23)CC1,Trypanosoma brucei,"parasite growth, SYBR Green",,48 h,GI50,4700 nM
CC1(C)S[C@@H]2[C@H](NC(=O)[C@H](N)c3ccccc3)C(=O)N2[C@H]1C(=O)O,Enterococcus faecium,microbial growth,,clinical isolate,MIC50,128 µg/mL
c1cc(-c2ccc3ncnc(Nc4ncco4)c3c2)nc(N2CCOCC2)c1,Trypanosoma brucei,"parasite growth, SYBR Green",,48 h,GI50,190 nM
O=c1[nH]c(CCl)nc2scc(-c3ccc(C(F)(F)F)cc3)c12,Trypanosoma brucei,"parasite growth, ATP luminescence",,48 h,pEC50,5.60
CCOC(=O)c1cnc2c([N+](=O)[O-])cc(C(F)(F)F)cc2c1NCCc1ccccc1,Trypanosoma brucei,"parasite growth, resazurin",,72 h,pEC50,< 5.00
CC(=O)N1CCN(c2ccc(OCC3COC(Cn4ccnc4)(c4ccc(Cl)cc4Cl)O3)cc2)CC1 (stereo not drawn),Penicillium verrucosum,"microbial growth, broth dilution",,48 h,MIC,3.9 µg/mL
O=c1[nH]c(CCl)nc2scc(-c3cccc(F)c3)c12,Trypanosoma brucei,"parasite growth, ATP luminescence",,48 h,pEC50,5.96
O=[N+]([O-])c1ccc(Nc2ncnc3ccc(-c4cccc(N5CCOCC5)c4)cc23)cc1C(F)(F)F,Trypanosoma brucei,"parasite growth, SYBR Green",GAMBIENSE,,GI50,13 nM
OC(Cn1cncn1)(Cn1cncn1)c1ccc(F)cc1F,Candida albicans,"microbial growth, broth dilution",58288,48 h,MIC,8 µM
c1cc(-c2ccc3ncnc(NC4CCOCC4)c3c2)cc(N2CCOCC2)c1,Trypanosoma brucei,"parasite growth, SYBR Green",,48 h,GI50,3000 nM
C/C(=N\C(=N)/N=C(\C)c1c(O)c2ccccc2oc1=O)c1c(O)c2ccccc2oc1=O,Penicillium verrucosum,"microbial growth, broth dilution",,48 h,MIC,125 µg/mL
O=c1[nH]c(CCl)nc2scc(-c3ccc(F)cc3)c12,Trypanosoma brucei,"parasite growth, ATP luminescence",,24 h,pEC50,5.89
Clc1cccc(Nc2ncnc3ccc(-c4cccc(N5CCOCC5)c4)cc23)c1,Trypanosoma brucei,"parasite growth, SYBR Green",,48 h,GI50,380 nM
